{
  "source": "ChEMBL document CHEMBL2440064",
  "about": "“Synthesis and biological evaluation of 2-amino-5-aryl-3-benzylthiopyridine scaffold based potent c-Met inhibitors” (Bioorg Med Chem, 2013)",
  "key": {"[1]": {"molecular_target": "Epidermal growth factor receptor (Homo sapiens, UniProt P00533)", "conditions": "HCC827, at 0.5 µM"}, "[2]": {"assay": "Volume of distribution in rat at 2 mg/kg, iv and 10 mg/kg, po", "format": "ADME, organism-based", "conditions": "in vivo", "how_it_was_run": "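Rats given a single iv dose (2 mg/kg) or a single po dose (10 mg/kg).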"}, "[3]": {"molecular_target": "Macrophage-stimulating protein receptor (Homo sapiens, UniProt Q04912)", "assay": "Inhibition of RON (unknown origin) using poly (Glu, Tyr) 4:1 as substrate after 60 mins by ELISA", "how_it_was_run": "(§1)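 ELISA on wells precoated with 20 µg/mL poly(Glu,Tyr)4:1. Purified kinase with 10 µmol/L ATP in 50 mM HEPES pH 7.4, 50 mM MgCl₂, 0.5 mM MnCl₂, 0.2 mM Na₃VO₄, 1 mM DTT; 1% DMSO vehicle. 60 min at 37°C. Phosphotyrosine detected with PY99 antibody, then HRP anti-mouse IgG and o-phenylenediamine/H₂O₂, A490. Inhibition = [1−(A490/A490 control)]×100%; IC50 from curves.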"}, "MKN-45": {"system": "MKN-45", "assay": "Induction of cell cycle arrest in human MKN45 cells assessed as accumulation at G1 phase at 1 uM after 24 hrs by propidium iodide staining-based FACS analysis (reference value: 39.1%)", "format": "functional"}, "[4]": {"molecular_target": "Vascular endothelial growth factor receptor 1 (Homo sapiens, UniProt P17948)", "sequence (P17948 whole entry)": "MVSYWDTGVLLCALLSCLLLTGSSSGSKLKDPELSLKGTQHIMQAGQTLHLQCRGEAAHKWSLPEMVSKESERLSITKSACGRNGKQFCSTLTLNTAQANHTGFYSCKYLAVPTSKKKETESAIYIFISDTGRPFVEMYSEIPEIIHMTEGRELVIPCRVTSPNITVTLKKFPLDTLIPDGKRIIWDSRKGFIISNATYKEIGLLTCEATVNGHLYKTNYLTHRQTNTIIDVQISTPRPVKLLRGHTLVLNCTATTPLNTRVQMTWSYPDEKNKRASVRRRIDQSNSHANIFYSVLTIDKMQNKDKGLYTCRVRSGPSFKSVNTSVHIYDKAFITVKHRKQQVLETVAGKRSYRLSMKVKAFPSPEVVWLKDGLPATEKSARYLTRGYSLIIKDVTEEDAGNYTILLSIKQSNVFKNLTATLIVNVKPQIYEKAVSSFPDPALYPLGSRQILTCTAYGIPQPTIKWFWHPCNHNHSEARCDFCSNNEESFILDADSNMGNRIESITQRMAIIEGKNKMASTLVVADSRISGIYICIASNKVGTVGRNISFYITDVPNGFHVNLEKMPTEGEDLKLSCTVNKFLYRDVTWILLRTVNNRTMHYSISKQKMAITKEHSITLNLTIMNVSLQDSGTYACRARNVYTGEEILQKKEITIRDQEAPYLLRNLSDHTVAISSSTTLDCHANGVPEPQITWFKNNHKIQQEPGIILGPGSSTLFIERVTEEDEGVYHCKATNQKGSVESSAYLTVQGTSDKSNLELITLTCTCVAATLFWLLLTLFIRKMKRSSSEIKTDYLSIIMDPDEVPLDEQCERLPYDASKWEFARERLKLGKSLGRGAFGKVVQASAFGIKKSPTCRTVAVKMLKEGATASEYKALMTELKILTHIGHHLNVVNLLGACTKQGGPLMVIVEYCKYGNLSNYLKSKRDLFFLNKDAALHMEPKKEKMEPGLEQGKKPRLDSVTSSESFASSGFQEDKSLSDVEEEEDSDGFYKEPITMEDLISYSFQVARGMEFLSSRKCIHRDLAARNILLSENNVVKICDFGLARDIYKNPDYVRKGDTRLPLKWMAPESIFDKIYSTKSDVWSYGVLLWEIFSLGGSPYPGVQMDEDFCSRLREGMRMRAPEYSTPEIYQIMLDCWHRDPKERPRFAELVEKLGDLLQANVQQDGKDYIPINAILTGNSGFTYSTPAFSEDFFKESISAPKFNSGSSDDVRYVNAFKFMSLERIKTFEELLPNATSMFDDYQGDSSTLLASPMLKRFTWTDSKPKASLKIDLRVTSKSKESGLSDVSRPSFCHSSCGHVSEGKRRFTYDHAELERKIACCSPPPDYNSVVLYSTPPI", "assay": "Inhibition of FLT1 (unknown origin) using poly (Glu, Tyr) 4:1 as substrate after 60 mins by ELISA", "how_it_was_run": "as §1"}, "MCF7": {"system": "MCF7", "assay": "Antiproliferative activity against human MCF7 cells after 72 hrs", "conditions": "MCF7, 72 h"}, "BaF3": {"system": "BaF3", "assay": "Antiproliferative activity against mouse BAF3 cells expressing TPR/Met fusion protein after 72 hrs", "format": "functional, cell-based", "conditions": "BaF3, 72 h", "how_it_was_run": "(§2)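 Cells seeded in 96-well plates, exposed next day to a range of compound concentrations and cultured 72 h; proliferation read by sulforhodamine B or CCK-8. IC50 as mean ± SD (μM) from three separate experiments.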"}, "[5]": {"molecular_target": "TPR/MET fusion protein (Mus musculus) (UniProt P16056+F6ZDS4)", "assay": "Inhibition of TPR/Met phosphorylation in mouse BAF3 cells after 2 hrs by Western blotting analysis", "format": "cell-based", "how_it_was_run": "(§3)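 Cells grown to exponential phase, treated with compound 2 h at 37°C, lysed in 1× SDS sample buffer, resolved on 10% SDS-PAGE and transferred to nitrocellulose for immunoblotting.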"}, "[6]": {"molecular_target": "Tyrosine-protein kinase receptor UFO (Homo sapiens, UniProt P30530)", "assay": "Inhibition of AXL (unknown origin) using poly (Glu, Tyr) 4:1 as substrate after 60 mins by ELISA", "how_it_was_run": "as §1"}, "[7]": {"molecular_target": "Tyrosine-protein kinase ABL1 (Homo sapiens, UniProt P00519)", "sequence (P00519 whole entry)": "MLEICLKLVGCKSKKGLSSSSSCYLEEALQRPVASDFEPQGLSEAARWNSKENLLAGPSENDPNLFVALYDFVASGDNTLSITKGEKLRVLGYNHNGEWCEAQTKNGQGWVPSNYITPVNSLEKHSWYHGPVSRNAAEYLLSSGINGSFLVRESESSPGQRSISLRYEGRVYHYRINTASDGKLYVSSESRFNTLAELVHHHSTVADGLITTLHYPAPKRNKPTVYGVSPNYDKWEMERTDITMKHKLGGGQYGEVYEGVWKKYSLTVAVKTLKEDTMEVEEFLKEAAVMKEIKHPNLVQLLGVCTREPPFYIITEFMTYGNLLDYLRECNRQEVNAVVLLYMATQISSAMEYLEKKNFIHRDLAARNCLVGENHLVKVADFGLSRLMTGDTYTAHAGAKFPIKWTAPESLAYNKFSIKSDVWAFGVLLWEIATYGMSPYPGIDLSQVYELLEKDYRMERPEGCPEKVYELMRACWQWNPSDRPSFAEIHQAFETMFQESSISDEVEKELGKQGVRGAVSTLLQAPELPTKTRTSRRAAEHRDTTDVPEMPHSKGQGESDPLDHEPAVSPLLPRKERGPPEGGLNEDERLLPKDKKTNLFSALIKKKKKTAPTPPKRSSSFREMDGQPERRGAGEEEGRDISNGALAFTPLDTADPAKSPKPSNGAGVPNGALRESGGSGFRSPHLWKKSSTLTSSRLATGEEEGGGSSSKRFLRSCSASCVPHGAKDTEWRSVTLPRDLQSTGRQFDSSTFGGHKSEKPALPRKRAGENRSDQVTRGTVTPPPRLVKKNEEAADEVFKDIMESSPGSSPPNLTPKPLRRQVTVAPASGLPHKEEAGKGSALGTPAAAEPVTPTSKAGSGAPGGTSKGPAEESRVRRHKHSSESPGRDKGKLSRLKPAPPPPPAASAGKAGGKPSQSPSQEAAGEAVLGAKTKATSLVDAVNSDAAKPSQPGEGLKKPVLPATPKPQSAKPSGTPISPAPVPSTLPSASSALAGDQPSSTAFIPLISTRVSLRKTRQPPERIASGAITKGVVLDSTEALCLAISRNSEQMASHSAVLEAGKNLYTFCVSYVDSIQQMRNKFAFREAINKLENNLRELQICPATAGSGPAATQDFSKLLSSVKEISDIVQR", "assay": "Inhibition of Abl (unknown origin) using poly (Glu, Tyr) 4:1 as substrate after 60 mins by ELISA", "how_it_was_run": "as §1"}, "[8]": {"molecular_target": "T1, Hepatocyte growth factor receptor (Homo sapiens, UniProt P08581)", "T1 sequence (P08581 whole entry)": "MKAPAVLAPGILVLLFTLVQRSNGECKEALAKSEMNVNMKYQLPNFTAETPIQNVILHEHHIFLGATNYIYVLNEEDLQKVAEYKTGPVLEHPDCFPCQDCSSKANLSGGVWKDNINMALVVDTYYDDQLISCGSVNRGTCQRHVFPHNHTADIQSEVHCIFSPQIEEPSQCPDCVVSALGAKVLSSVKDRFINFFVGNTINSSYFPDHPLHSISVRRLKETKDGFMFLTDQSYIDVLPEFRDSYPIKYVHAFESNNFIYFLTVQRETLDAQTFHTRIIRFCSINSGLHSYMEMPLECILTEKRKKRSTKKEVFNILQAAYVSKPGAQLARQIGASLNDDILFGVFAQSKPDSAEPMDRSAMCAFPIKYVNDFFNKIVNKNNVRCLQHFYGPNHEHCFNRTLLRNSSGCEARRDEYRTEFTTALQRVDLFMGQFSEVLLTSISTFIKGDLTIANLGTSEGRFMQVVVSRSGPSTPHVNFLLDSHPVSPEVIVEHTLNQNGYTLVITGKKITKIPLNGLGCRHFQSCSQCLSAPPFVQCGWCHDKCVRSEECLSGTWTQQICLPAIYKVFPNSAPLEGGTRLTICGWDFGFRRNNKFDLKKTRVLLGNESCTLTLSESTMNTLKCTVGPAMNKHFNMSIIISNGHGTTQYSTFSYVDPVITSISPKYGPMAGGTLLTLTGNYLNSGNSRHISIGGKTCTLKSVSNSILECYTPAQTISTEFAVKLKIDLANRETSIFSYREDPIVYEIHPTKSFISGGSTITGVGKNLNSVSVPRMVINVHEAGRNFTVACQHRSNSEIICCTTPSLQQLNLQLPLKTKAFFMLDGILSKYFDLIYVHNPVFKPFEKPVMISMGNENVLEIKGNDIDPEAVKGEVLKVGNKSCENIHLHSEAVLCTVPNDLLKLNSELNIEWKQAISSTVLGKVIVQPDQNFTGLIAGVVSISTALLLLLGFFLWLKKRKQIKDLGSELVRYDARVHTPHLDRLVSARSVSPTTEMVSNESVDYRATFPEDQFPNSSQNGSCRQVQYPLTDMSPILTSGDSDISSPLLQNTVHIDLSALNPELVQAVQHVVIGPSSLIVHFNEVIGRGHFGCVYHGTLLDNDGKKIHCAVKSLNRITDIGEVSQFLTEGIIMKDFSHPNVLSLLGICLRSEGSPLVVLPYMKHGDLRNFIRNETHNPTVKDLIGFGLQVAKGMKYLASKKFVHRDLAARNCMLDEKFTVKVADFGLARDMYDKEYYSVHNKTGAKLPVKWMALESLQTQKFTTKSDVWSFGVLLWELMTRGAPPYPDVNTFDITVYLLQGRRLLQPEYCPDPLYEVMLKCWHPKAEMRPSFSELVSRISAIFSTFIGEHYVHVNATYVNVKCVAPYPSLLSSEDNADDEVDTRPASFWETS", "assay": "Inhibition of c-Met in gefitinib-resistant human HCC827 cells assessed as inhibition of p44/42 phosphorylation at 0.5 uM after 2 hrs by Western blotting analysis in presence of gefitinib", "format": "cell-based", "how_it_was_run": "as §3"}, "[9]": {"molecular_target": "T1, Hepatocyte growth factor receptor", "assay": "Competitive inhibition of c-Met (unknown origin) at 1.3 to 160 uM by Lineweaver-Burk plot analysis in presence of ATP", "how_it_was_run": "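ATP-competition version of the poly(Glu,Tyr)4:1 ELISA kinase assay (60 min, 37°C, PY99 antibody detection, A490) run at various ATP concentrations; Lineweaver-Burk plot constructed.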"}, "[10]": {"molecular_target": "Proto-oncogene tyrosine-protein kinase Src (Homo sapiens, UniProt P12931)", "assay": "Inhibition of c-Src (unknown origin) using poly (Glu, Tyr) 4:1 as substrate after 60 mins by ELISA", "how_it_was_run": "(§4)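 Purified kinase incubated with 10 µmol/L ATP in wells pre-coated with 20 µg/mL poly(Glu,Tyr)4:1. Reaction ran 60 min at 37°C. Phosphotyrosine detected with PY99 antibody, then HRP anti-mouse IgG and o-phenylenediamine/H₂O₂, read at 490 nm. IC50 taken from inhibition curves.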"}, "NCI-H441": {"system": "NCI-H441", "assay": "Antiproliferative activity against human NCI-H441 cells after 72 hrs", "conditions": "NCI-H441, 72 h"}, "[11]": {"assay": "Antiproliferative activity against human EBC1 cells after 72 hrs", "conditions": "EBC-1, 72 h"}, "NIH3T3 [12]": {"system": "NIH3T3", "assay": "Antitumor activity against mouse NIH/3T3 cells expressing TPR/Met allografted in mouse assessed as tumor growth inhibition at 100 mg/kg, po qd administered for 2 weeks measured twice per week relative to vehicle-treated control", "format": "functional", "conditions": "NIH3T3, 336 h, read-out: TGI", "how_it_was_run": "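Tumor fragments (1 mm³) implanted s.c. in right flank of nude mice by trocar. Randomized at 100–150 mm³ tumor volume. Dosed orally 7 days/week for 2 weeks; vehicle controls. Calipers twice weekly; TV = length×width²/2. Inhibition = 100%×{1−[(T day14−T day0)/(C day14−C day0)]}. n = 6/group, Student's t-test.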"}, "Ephrin type-B receptor 2": {"molecular_target": "Ephrin type-B receptor 2 (Homo sapiens, UniProt P29323)", "sequence (P29323 whole entry)": "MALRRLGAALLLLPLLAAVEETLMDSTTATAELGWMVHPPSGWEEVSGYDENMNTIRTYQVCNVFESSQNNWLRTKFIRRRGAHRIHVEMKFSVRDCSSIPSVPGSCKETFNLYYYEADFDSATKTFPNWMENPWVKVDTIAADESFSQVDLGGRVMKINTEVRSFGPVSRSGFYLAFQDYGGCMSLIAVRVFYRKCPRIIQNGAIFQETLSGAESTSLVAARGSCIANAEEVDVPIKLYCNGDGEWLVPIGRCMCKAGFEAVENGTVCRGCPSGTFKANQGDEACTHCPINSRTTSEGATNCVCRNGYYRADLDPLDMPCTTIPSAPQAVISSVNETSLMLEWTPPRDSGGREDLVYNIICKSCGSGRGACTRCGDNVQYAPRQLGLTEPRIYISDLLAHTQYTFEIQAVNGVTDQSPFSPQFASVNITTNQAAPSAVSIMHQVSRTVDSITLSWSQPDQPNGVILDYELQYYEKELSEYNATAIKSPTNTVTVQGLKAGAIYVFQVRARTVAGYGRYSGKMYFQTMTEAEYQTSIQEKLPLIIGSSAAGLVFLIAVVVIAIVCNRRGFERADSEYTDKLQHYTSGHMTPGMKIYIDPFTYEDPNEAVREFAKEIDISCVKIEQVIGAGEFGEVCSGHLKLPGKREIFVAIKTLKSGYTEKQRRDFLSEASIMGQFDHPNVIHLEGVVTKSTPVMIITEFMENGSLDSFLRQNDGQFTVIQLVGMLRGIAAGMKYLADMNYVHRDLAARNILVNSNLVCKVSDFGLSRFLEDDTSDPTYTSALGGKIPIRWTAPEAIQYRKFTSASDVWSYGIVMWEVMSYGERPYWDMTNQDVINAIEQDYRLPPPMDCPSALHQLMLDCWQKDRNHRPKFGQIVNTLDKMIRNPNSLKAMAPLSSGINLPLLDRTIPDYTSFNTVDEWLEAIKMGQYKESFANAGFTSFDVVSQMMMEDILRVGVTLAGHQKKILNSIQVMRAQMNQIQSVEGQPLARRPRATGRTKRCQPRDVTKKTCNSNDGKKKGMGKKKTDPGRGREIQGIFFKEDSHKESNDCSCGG", "assay": "Inhibition of EPHB2 (unknown origin) using poly (Glu, Tyr) 4:1 as substrate after 60 mins by ELISA", "how_it_was_run": "as §1"}, "HCT-116": {"system": "HCT-116", "assay": "Antiproliferative activity against human HCT116 cells after 72 hrs", "conditions": "HCT-116, 72 h"}, "SK-OV-3": {"system": "SK-OV-3", "assay": "Antiproliferative activity against human SKOV3 cells after 72 hrs", "conditions": "SK-OV-3, 72 h"}, "[13]": {"molecular_target": "T1, Hepatocyte growth factor receptor", "assay": "Inhibition of c-Met in human SNU5 cells assessed as inhibition of p44/42 phosphorylation at 0.16 to 20 uM after 2 hrs by Western blotting analysis", "format": "cell-based", "conditions": "SNU-5", "how_it_was_run": "as §3"}, "[14]": {"molecular_target": "Platelet-derived growth factor receptor beta (Homo sapiens, UniProt P09619)", "assay": "Inhibition of PDGFRbeta (unknown origin) using poly (Glu, Tyr) 4:1 as substrate after 60 mins by ELISA", "how_it_was_run": "as §1"}, "[15]": {"molecular_target": "T1, Hepatocyte growth factor receptor", "assay": "Inhibition of c-Met phosphorylation in human MKN45 cells after 2 hrs by Western blotting analysis", "format": "cell-based", "conditions": "MKN-45", "how_it_was_run": "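Cells grown under regular conditions to exponential phase, exposed to compound at indicated concentrations for 2 h at 37°C, lysed in 1× SDS sample buffer. Lysates resolved on 10% SDS-PAGE and transferred to nitrocellulose for immunoblotting.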"}, "NIH3T3 [16]": {"system": "NIH3T3", "assay": "Antiproliferative activity against mouse NIH/3T3 cells expressing TPR/Met fusion protein after 72 hrs", "format": "functional, cell-based", "conditions": "NIH3T3, 72 h", "how_it_was_run": "as §2"}, "Mus musculus": {"system": "Mus musculus", "assay": "Toxicity in mouse allografted with mouse NIH/3T3 cells assessed as decrease in body weight at 100 mg/kg, po qd administered for 2 weeks measured twice per week", "format": "organism-based, NIH3T3", "design": "dose 100 mg/kg, route oral", "conditions": "in vivo, 336 h", "how_it_was_run": "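Tumor fragments of 1 mm³ implanted s.c. in the right flank of nude mice with a trocar. Mice randomized once tumors reached 100–150 mm³. Oral dosing 7 days/week for 2 weeks; vehicle-only controls. Tumors measured twice weekly by microcaliper; body weight monitored.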"}, "[17]": {"molecular_target": "Mast/stem cell growth factor receptor Kit (Homo sapiens, UniProt P10721)", "assay": "Inhibition of c-kit (unknown origin) using poly (Glu, Tyr) 4:1 as substrate after 60 mins by ELISA", "how_it_was_run": "as §4"}, "Ephrin type-A receptor 2": {"molecular_target": "Ephrin type-A receptor 2 (Homo sapiens, UniProt P29317)", "assay": "Inhibition of EPHA2 (unknown origin) using poly (Glu, Tyr) 4:1 as substrate after 60 mins by ELISA", "how_it_was_run": "as §1"}},
  "note": "Active and inactive are the calls of the source. The calls are words filed in the database; no cut-off is given here.",
  "data": [
    {"smiles": "C[C@@H](Sc1cc(-c2cnn(C3CCNCC3)c2)cnc1N)c1c(Cl)ccc(F)c1Cl", "values": [
      {"measurement": "inhibition", "setting": "[1]", "value": "Active"},
      {"measurement": "Vd", "setting": "[2]", "value": 20, "unit": "L/kg"},
      {"measurement": "IC50", "setting": "[3]", "value": 336, "unit": "nM"},
      {"measurement": "Activity", "setting": "MKN-45", "value": 60.1, "unit": "%"},
      {"measurement": "IC50", "setting": "[4]", "value": "> 1000", "unit": "nM"},
      {"measurement": "IC50", "setting": "MCF7", "value": 11600, "unit": "nM"},
      {"measurement": "IC50", "setting": "BaF3", "value": 580, "unit": "nM"},
      {"measurement": "inhibition", "setting": "[5]", "value": "Dose-dependent effect"},
      {"measurement": "IC50", "setting": "[6]", "value": 446, "unit": "nM"},
      {"measurement": "IC50", "setting": "[7]", "value": "> 1000", "unit": "nM"},
      {"measurement": "inhibition", "setting": "[8]", "value": "Active"},
      {"measurement": "inhibition", "setting": "[9]", "value": "Active"},
      {"measurement": "IC50", "setting": "[10]", "value": "> 1000", "unit": "nM"},
      {"measurement": "IC50", "setting": "NCI-H441", "value": 15500, "unit": "nM"},
      {"measurement": "IC50", "setting": "[11]", "value": 710, "unit": "nM"},
      {"measurement": "inhibition in vivo at 100 mg/kg", "setting": "NIH3T3 [12]", "value": 45.5, "unit": "%"},
      {"measurement": "IC50", "setting": "Ephrin type-B receptor 2", "value": "> 1000", "unit": "nM"},
      {"measurement": "IC50", "setting": "HCT-116", "value": 14300, "unit": "nM"},
      {"measurement": "IC50", "setting": "SK-OV-3", "value": 12700, "unit": "nM"},
      {"measurement": "inhibition", "setting": "[13]", "value": "Active"},
      {"measurement": "IC50", "setting": "[14]", "value": "> 1000", "unit": "nM"},
      {"measurement": "inhibition", "setting": "[15]", "value": "Dose-dependent effect"},
      {"measurement": "IC50", "setting": "NIH3T3 [16]", "value": 610, "unit": "nM"},
      {"measurement": "Activity", "setting": "Mus musculus", "value": "Non-toxic"},
      {"measurement": "IC50", "setting": "[17]", "value": "> 1000", "unit": "nM"},
      {"measurement": "IC50", "setting": "Ephrin type-A receptor 2", "value": "> 1000", "unit": "nM"}
    ]}
  ]
}
